Data published in ChEMBL document CHEMBL1156653, “Bioactive asterric acid derivatives from the Antarctic ascomycete fungus Geomyces sp” (J Nat Prod, 2008).
Converted amounts (≈) assume the structure as drawn.

Experiments:
Assay type in all cases: functional, organism-based
Aspergillus fumigatus = test: Antifungal activity against Aspergillus fumigatus ATCC 10894
Outline: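 A. fumigatus grown on potato dextrose agar, then in broth at 28 °C for 48 h. Final inoculum was 10^4 mycelial fragments/mL in PDB. Samples were 10 mg/mL DMSO stocks, serially diluted and tested in triplicate. A595 was read after incubation. IC50 came from the inhibition-rate vs concentration plot. MIC was the lowest concentration giving complete growth inhibition.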

Escherichia coli = test: Antimicrobial activity against Escherichia coli CGMCC 1.2340
Outline: (§1)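 Bacteria grown on Mueller-Hinton agar, then in broth at 37 °C for 24 h. Final suspension was 10^6 cells/mL in MHB. Samples were 10 mg/mL DMSO stocks, serially diluted and tested in triplicate. Absorbance at 595 nm was read after incubation. IC50 came from plotting inhibition rate vs concentration. MIC was the lowest concentration completely inhibiting growth.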

Streptococcus pneumoniae = test: Antimicrobial activity against Streptococcus pneumoniae CGMCC 1.1692; outline: as §1
Staphylococcus aureus = test: Antimicrobial activity against Staphylococcus aureus ATCC 6538; outline: as §1

Compound | IC50 (Aspergillus fumigatus) | MIC (Aspergillus fumigatus) | IC50 (Escherichia coli) | IC50 (Streptococcus pneumoniae) | IC50 (Staphylococcus aureus) | MIC (Escherichia coli) | MIC (Streptococcus pneumoniae) | MIC (Staphylococcus aureus)
OC(Cn1cncn1)(Cn1cncn1)c1ccc(F)cc1F [FLUCONAZOLE] | 7.35 µM | 163 µM (≈ 50 µg/mL) |  |  |  |  |  | 
CCOC(=O)c1c(O)cc(C)cc1Oc1c(OC)cc(O)cc1C(=O)OC [ETHYL ASTERRATE] | > 50 µM |  | > 50 µM | > 50 µM | > 50 µM |  |  | 
CN[C@@H]1[C@H](O[C@H]2[C@H](O[C@H]3[C@H](O)[C@@H](O)[C@H](N=C(N)N)[C@@H](O)[C@@H]3N=C(N)N)O[C@@H](C)[C@]2(O)C=O)O[C@@H](CO)[C@H](O)[C@H]1O [STREPTOMYCIN] |  |  | 1.05 µM |  |  | 11.2 µM (≈ 6.51 µg/mL) |  | 
COC(=O)c1cc(OC(=O)c2c(O)cc(C)cc2Oc2c(OC)cc(O)cc2C(=O)OC)cc(OC)c1Oc1cc(C)cc(O)c1C(=O)O [GEOMYCIN B] | 0.86 µM | 29.5 µM (≈ 20 µg/mL) |  |  |  |  |  | 
COC(=O)C1=CC(=O)C=C(OC)[C@]12Oc1cc(C)cc(OC(=O)c3c(O)cc(C)cc3Oc3c(OC)cc(O)cc3C(=O)OC)c1C2=O [GEOMYCIN C] |  |  | 12.9 µM | 36.2 µM | 17.3 µM | 30.3 µM (≈ 20 µg/mL) | 152 µM (≈ 100 µg/mL) | 75.8 µM (≈ 50.1 µg/mL)
COC(=O)c1cc(OC(=O)c2c(O)cc(C)cc2Oc2c(OC)cc(O)cc2C(=O)OC)cc(OC)c1Oc1cc(C)cc(O)c1C(=O)OC [GEOMYCIN A] | > 50 µM |  | > 50 µM | > 50 µM | > 50 µM |  |  | 
CCCCOC(=O)c1c(O)cc(C)cc1Oc1c(OC)cc(O)cc1C(=O)OC [BUTYL ASTERRATE] | > 50 µM |  | > 50 µM | > 50 µM | > 50 µM |  |  | 
